For experiment [1], the system named is NCI-H460. As to the kind of experiment: Antiproliferative activity against human NCI-H460 cells assessed as growth at 100 uM after 48 hrs by alamar blue assay. The following applies: NCI-H460, 48 h, read-out: Activity. The class given is functional. The procedure, abridged:
(§1)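 Single-dose prescreen in a three-line NCI panel (NCI-H460, MCF7, SF-268). Cells were inoculated and preincubated on microtiter plates, then exposed to test agent at 100 μM for 48 h. Alamar blue end-point. Growth is expressed as percent of untreated control cells.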
In general terms: Alamar Blue is a resazurin reagent that responds to reducing activity.

In experiment [2] the test system is MCF7. As to the kind of experiment: Antiproliferative activity against human MCF7 cells assessed as growth at 100 uM after 48 hrs by alamar blue assay. The class given is functional. The following applies: MCF7, 48 h, read-out: Activity. The procedure, abridged: as §1
Experiment [3] concerns SF-268. Kind of experiment: Antiproliferative activity against human SF268 cells assessed as growth at 100 uM after 48 hrs by alamar blue assay. The conditions noted are these: SF-268, 48 h, read-out: Activity. Format: functional. The procedure, abridged:
as §1

For experiment [4], the system named is CCRF-CEM. Kind of experiment: Growth inhibition of human CCRF-CEM cells after 48 hrs by sulforhodamine B assay. The class given is functional. The procedure, abridged: (§2)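 NCI 60-line screen. Cells grown in RPMI 1640 with 5% FBS and 2 mM L-glutamine, seeded at 5000–40,000 cells/well, preincubated 24 h at 37 °C. Five 10-fold dilutions added, highest well concentration 10E-4 M. Incubated 48 h in 5% CO₂ at 100% humidity. Sulforhodamine B read-out by optical density; GI50 taken from dose-response curves versus control.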
Background: Sulforhodamine B stains cellular protein and so reports cell mass.

The test system of experiment [5] is SR. As to the kind of experiment: Growth inhibition of human SR cells after 48 hrs by sulforhodamine B assay. The class given is functional. The procedure, abridged:
(§3)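 NCI 60-line screen. Cells grown in RPMI 1640 with 5% FBS and 2 mM L-glutamine, seeded at 5000-40,000 cells/well and preincubated 24 h at 37 °C. Compounds added at five 10-fold dilutions, highest well concentration 10E-4 M. Exposure 48 h in 5% CO2 at 100% humidity. Endpoint is sulforhodamine B with optical density read-out. GI50 is the concentration giving 50% growth inhibition versus control.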

Experiment [6] concerns A549. As to the kind of experiment: Growth inhibition of human A549 cells after 48 hrs by sulforhodamine B assay. The class given is functional, cell-based. The conditions noted are these: A549, 48 h. The procedure, abridged: as §2
In experiment [7] the test system is HCT-116. Kind of experiment: Growth inhibition of human HCT116 cells after 48 hrs by sulforhodamine B assay. The class given is functional. The following applies: HCT-116, 48 h. The procedure, abridged:
as §2

Experiment [8] has as its system U-251. Kind of experiment: Growth inhibition of human U251 cells after 48 hrs by sulforhodamine B assay. The following applies: U-251, 48 h. The class given is functional. The procedure, abridged:
as §3

Experiment [9] has as its system SK-MEL-5. As to the kind of experiment: Growth inhibition of human SK-MEL-5 cells after 48 hrs by sulforhodamine B assay. Format: functional. The following applies: SK-MEL-5, 48 h. The procedure, abridged: as §3
In experiment [10] the test system is IGROV-1. As to the kind of experiment: Growth inhibition of human IGROV1 cells after 48 hrs by sulforhodamine B assay. Format: functional. The following applies: IGROV-1, 48 h. The procedure, abridged: as §2
The subject of experiment [11] is RXF 393. As to the kind of experiment: Growth inhibition of human RXF393 cells after 48 hrs by sulforhodamine B assay. The class given is functional. The conditions noted are these: RXF 393, 48 h. The procedure, abridged:
as §3

Experiment [12] concerns DU-145. As to the kind of experiment: Growth inhibition of human DU145 cells after 48 hrs by sulforhodamine B assay. The class given is functional. The following applies: DU-145, 48 h. The procedure, abridged: as §2
The nature of experiment [13]: Growth inhibition of human Hs 578T cells after 48 hrs by sulforhodamine B assay. The class given is functional. The procedure, abridged:
as §2

The results in this text go back to ChEMBL document CHEMBL2046306, “Synthesis of 6-substituted 9-methoxy-11H-indeno[1,2-c]quinoline-11-one derivatives as potential anticancer agents” (Bioorg Med Chem, 2012).

For `COc1ccc2c(c1)C(=O)c1c-2c(Nc2ccc(F)cc2F)nc2ccccc12`, the growth at 100 µM in [1] was 96%; in experiment [2] it was 99%; in experiment [3] it was 68%.
Turning to `COc1ccc2c(c1)C(=O)c1c-2c(NCCN(C)C)nc2ccccc12`, the growth at 100 µM was 0% in experiment [1], 0% in experiment [2] and 6% in experiment [3]. The GI50 in [4], in experiment [5], in experiment [6], in [7], in experiment [8] and in experiment [9] was 3.47 µM in each case. Also, the GI50 in [10], in experiment [11], in experiment [12] and in experiment [13] was 3.47 µM each time.
`COc1cccc(Nc2nc3ccccc3c3c2-c2ccc(OC)cc2C3=O)c1`: the results for the growth at 100 µM in experiment [1], in experiment [2] and in [3] were 83%, 79% and 87%, respectively.
As for `COc1ccc2c(c1)/C(=N\OCCCN)c1c-2c(N2CCNCC2)nc2ccccc12`, the IC50 (usually the point on the concentration scale where inhibition reaches its midpoint) in experiment [6] was found to be 0.64 µM.
For `COc1ccc2c(c1)/C(=N\OC(C)=O)c1c-2c(Nc2cccc(/C(C)=N/OC(C)=O)c2)nc2ccccc12`, the results for the growth at 100 µM in experiment [1], in [2] and in experiment [3] were 96%, 32% and 43%, respectively. For the same compound, the GI50 in [4], in experiment [5], in experiment [6], in experiment [7], in [8] and in experiment [9] was 53.7 µM in each case. In addition, the GI50 in [10], in experiment [11], in experiment [12] and in experiment [13] was 53.7 µM throughout.
For the compound `CO/N=C1/c2cc(OC)ccc2-c2c(Nc3ccc(/C(C)=N/OC)cc3)nc3ccccc3c21`, the growth at 100 µM was found to be 112% in [1], 89% in [2] and 108% in experiment [3].
On to `CO/N=C1/c2cc(OC)ccc2-c2c(Nc3cccc(/C(C)=N/OC)c3)nc3ccccc3c21`, for which the figures for the growth at 100 µM in experiment [1], in experiment [2] and in experiment [3] were 82%, 80% and 92%, respectively.
For `COc1ccc2c(c1)C(=O)c1c-2c(Nc2ccc(Cl)cc2)nc2ccccc12`, the growth at 100 µM in experiment [1] turned out to be 10%; in experiment [2], 96%; in [3], 42%. Further, the GI50 in experiment [4], in [5], in experiment [6], in experiment [7], in experiment [8] and in [9] was 15.1 µM throughout. Further, the 50% growth inhibitory concentration (GI50) in [10], in experiment [11], in experiment [12] and in [13] was 15.1 µM throughout.
Turning to `COc1ccc2c(c1)C(=O)c1c-2c(Nc2ccc(OC)c(OC)c2)nc2ccccc12`, the growth at 100 µM came out at 68% in experiment [1], 90% in experiment [2] and 41% in [3].
As to `COc1ccc(Nc2nc3ccccc3c3c2-c2ccc(OC)cc2C3=O)c(OC)c1`, the growth at 100 µM in experiment [1] was 110%; in experiment [2], 103%; in experiment [3] it was 107%.
`COc1ccc2c(c1)C(=O)c1c-2c(Nc2ccc(F)c(F)c2)nc2ccccc12`: the growth at 100 µM in experiment [1] amounted to 96%; in experiment [2], 106%; in [3] it was 69%.
Consider `CN(C)CCCOc1ccc(-c2nc3ccc(OCCCN(C)C)cc3c3c2-c2ccc(OCCCN(C)C)cc2C3=O)cc1`, for which, in [6], the 50% inhibitory concentration (IC50) was 0.68 µM. This lies in the sub-micromolar range.
As for `COc1ccc(Nc2nc3ccccc3c3c2-c2ccc(OC)cc2C3=O)cc1`, the values for the growth at 100 µM in [1], in [2] and in experiment [3] were 69%, 74% and 65%, respectively.
